The results in this text go back to ChEMBL document CHEMBL1156459, “Discovery of a small molecule antagonist of the parathyroid hormone receptor by using an N-terminal parathyroid hormone peptide probe” (Proc Natl Acad Sci U S A, 2007).

The target of test [1] is T1, Parathyroid hormone/parathyroid hormone-related peptide receptor (Rattus norvegicus, UniProt P25961).
T1 sequence (P25961 whole entry): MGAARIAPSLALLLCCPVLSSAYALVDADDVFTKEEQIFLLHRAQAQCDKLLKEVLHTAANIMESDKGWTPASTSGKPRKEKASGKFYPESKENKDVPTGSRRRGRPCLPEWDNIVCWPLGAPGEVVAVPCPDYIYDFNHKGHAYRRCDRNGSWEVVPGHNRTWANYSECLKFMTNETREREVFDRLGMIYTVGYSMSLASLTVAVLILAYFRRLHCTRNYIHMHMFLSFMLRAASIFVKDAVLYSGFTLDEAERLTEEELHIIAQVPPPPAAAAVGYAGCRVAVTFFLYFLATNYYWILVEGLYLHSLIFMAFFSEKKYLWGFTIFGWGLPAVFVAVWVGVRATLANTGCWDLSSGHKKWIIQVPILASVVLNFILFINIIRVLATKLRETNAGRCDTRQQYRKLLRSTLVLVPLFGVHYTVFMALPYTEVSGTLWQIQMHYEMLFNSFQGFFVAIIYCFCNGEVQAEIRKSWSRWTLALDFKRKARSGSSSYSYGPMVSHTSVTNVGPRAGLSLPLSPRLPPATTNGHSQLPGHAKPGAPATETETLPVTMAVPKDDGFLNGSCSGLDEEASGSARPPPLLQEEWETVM
In words: Activity at rat PTH/PTH-related peptide receptor expressed in rat UMR106 cells assessed as cAMP formation. It is filed as functional, cell-based. The method in brief: (§1)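 Nonconfluent cells grown at 37°C in DMEM with 10% FBS, refed 12–24 h before assay. Rinsed with warm PBS, detached with prewarmed EDTA (37°C, 5–10 min), spun at 300 × g for 5 min. Resuspended in HBSS/5 mM Hepes/0.1% BSA/0.5 mM IBMX, pH 7.4. cAMP read by AlphaScreen.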
A general note: cAMP levels reflect the balance of adenylyl cyclase and phosphodiesterase activity.

For test [2], the target named is T2, Parathyroid hormone/parathyroid hormone-related peptide receptor (Homo sapiens, UniProt Q03431).
T2 sequence (Q03431 whole entry): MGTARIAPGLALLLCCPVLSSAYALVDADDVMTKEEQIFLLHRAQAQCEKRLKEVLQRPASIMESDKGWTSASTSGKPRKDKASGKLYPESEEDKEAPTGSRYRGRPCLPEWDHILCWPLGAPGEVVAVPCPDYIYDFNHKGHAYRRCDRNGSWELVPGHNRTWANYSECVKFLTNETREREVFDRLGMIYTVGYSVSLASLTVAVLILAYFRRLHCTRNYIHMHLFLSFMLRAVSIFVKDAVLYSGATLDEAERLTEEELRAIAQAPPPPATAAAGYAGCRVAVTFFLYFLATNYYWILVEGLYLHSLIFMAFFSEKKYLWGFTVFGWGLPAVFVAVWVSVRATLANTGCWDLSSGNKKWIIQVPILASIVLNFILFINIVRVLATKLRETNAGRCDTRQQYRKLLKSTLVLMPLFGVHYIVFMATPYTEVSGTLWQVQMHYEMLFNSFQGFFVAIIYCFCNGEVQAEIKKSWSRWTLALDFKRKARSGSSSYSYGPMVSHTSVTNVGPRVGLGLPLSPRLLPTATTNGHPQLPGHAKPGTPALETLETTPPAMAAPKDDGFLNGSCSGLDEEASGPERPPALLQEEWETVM
Kind of test: Displacement of [125I]DPC-AJ1951 from PTH/PTH-related peptide receptor expressed in HKRK-B28 cells. Format: cell-based. The essentials:
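Whole HKRK-B28 cells plated at 30,000/well and incubated overnight at 37°C, 5% CO2. Incubated 3 h at room temperature, washed three times, bound radioactivity counted by scintillation.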

For test [3], the target named is T2, Parathyroid hormone/parathyroid hormone-related peptide receptor. Kind of test: Activity at human PTH/PTH-related peptide receptor expressed in SAOS2 cells assessed as cAMP formation. It is filed as functional, cell-based, SAOS-2. The essentials:
as §1

Test [4] has the same target. In words: Activity at human PTH/PTH-related peptide receptor expressed in HEK293 cells assessed as induction of luciferase activity by CRE-luciferase reporter assay. It is filed as functional, cell-based. Background: Reporter assays use an easily measured gene product as a stand-in for the process of interest.
The species entered for a further test is Mus musculus. In words: Inhibition of bone mineralization in embryonic mouse metatarsal. It is filed as functional.

Structures are written as SMILES. Calls of active or inactive are those of the source. No cut-off for these calls is given here. Square brackets hold non-standard residues; d marks the D form. Peptide text beside a SMILES is read from it. * marks the point of attachment. X1 = O=C(c1ccccc1-c1c2ccc(=O)cc-2oc2cc(O)ccc12)*; hArg = N=C(N)NCCCC[C@H](N)C(=O)O; Nle = CCCC[C@H](N)C(=O)O; Aib = CC(C)(N)C(=O)O

In the case of `CC[C@H](C)[C@H](NC(=O)[C@H](CCC(=O)O)NC(=O)[C@H](C)NC(=O)[C@@H](NC(=O)[C@H](C)N)C(C)C)C(=O)N[C@@H](CCC(N)=O)C(=O)N[C@@H](CC(C)C)C(=O)N[C@@H](CCSC)C(=O)N[C@@H](Cc1cnc[nH]1)C(=O)N[C@@H](CCC(N)=O)C(=O)N[C@@H](CCCCN=C(N)N)C(=O)N[C@@H](C)C(=O)N[C@@H](CCCCN)C(=O)N[C@@H](Cc1c[nH]c2ccccc12)C(N)=O` (H-AVAEIQLMHQ[hArg]AKW-NH2), the EC50 (in general, the concentration giving half of the maximal effect) came out at 155 nM in test [1], 800 nM in test [3] and 32 nM in test [4]. Also, in test [2], the IC50 (in general, the midpoint of a concentration-inhibition curve) was 10500 nM.
`CC[C@H](C)[C@H](NC(=O)[C@H](CCC(=O)O)NC(=O)[C@H](C)NC(=O)[C@@H](NC(=O)[C@H](C)N)C(C)C)C(=O)N[C@@H](CCC(N)=O)C(=O)N[C@@H](CC(C)C)C(=O)N[C@@H](CCSC)C(=O)N[C@@H](Cc1cnc[nH]1)C(=O)N[C@@H](CCC(N)=O)C(=O)N[C@@H](CCCCNC(=N)N)C(=O)N[C@@H](C)C(=O)N[C@@H](CCCCN)C(=O)N[C@@H](Cc1c[nH]c2ccccc12)C(=O)N[C@@H](CCCCNC(=O)c1ccccc1-c1c2ccc(=O)cc-2oc2cc(O)ccc12)C(N)=O` (H-AVAEIQLMHQ[hArg]AKWK(X1)-NH2): the figures for the EC50 in test [1], in test [3] and in test [4] were 251 nM, 1000 nM and 53 nM, respectively. Besides, the IC50 in test [2] stood at 10100 nM.
Consider `CCCC[C@H](NC(=O)[C@H](CC(C)C)NC(=O)[C@H](CCC(N)=O)NC(=O)[C@@H](NC(=O)[C@H](CCC(=O)O)NC(=O)[C@H](C)NC(=O)[C@@H](NC(=O)[C@H](C)N)C(C)C)[C@@H](C)CC)C(=O)N[C@@H](Cc1cnc[nH]1)C(=O)N[C@@H](CCC(N)=O)C(=O)N[C@@H](CCCCNC(=N)N)C(=O)N[C@@H](C)C(=O)N[C@@H](CCCCN)C(=O)N[C@@H](Cc1c[nH]c2ccccc12)C(=O)N[C@@H](Cc1ccc(O)cc1)C(N)=O` (H-AVAEIQL[Nle]HQ[hArg]AKWY-NH2), for which the EC50 in test [1] stood at 129 nM; in test [3], 1460 nM; in test [4], 26 nM. The molecule also displayed an IC50 in test [2] of 2190 nM.
As to `CCCC[C@H](NC(=O)[C@H](CC(C)C)NC(=O)[C@H](CCC(N)=O)NC(=O)[C@@H](NC(=O)[C@H](CCC(=O)O)NC(=O)[C@H](C)NC(=O)[C@@H](NC(=O)[C@H](C)N)C(C)C)[C@@H](C)CC)C(=O)N[C@@H](Cc1cnc[nH]1)C(=O)N[C@@H](CCC(N)=O)C(=O)N[C@@H](CCCCNC(=N)N)C(=O)N[C@@H](C)C(=O)N[C@@H](CCCCN)C(=O)N[C@@H](Cc1ccc(O)cc1)C(N)=O` (H-AVAEIQL[Nle]HQ[hArg]AKY-NH2), the EC50 was found to be 344 nM in test [1], 1430 nM in test [3] and 13 nM in test [4]. This molecule also returned a 50% inhibitory concentration (IC50) in test [2] of 10600 nM.
For `CC[C@H](C)[C@H](NC(=O)[C@H](CCC(=O)O)NC(=O)C(C)(C)NC(=O)[C@@H](NC(=O)C(C)(C)N)C(C)C)C(=O)N[C@@H](CCC(N)=O)C(=O)N[C@@H](CC(C)C)C(=O)N[C@@H](CCSC)C(=O)N[C@@H](Cc1cnc[nH]1)C(=O)N[C@@H](CCC(N)=O)C(=O)N[C@@H](CCCCNC(=N)N)C(=O)N[C@@H](C)C(=O)N[C@@H](CCCCN)C(=O)N[C@@H](Cc1c[nH]c2ccccc12)C(=O)O` (H-[Aib]V[Aib]EIQLMHQ[hArg]AKW-OH), in the test listed under Mus musculus, the outcome was Active.
On to `CCCC[C@H](NC(=O)[C@H](CC(C)C)NC(=O)[C@H](CCC(N)=O)NC(=O)[C@@H](NC(=O)[C@H](CCC(=O)O)NC(=O)C(C)(C)NC(=O)[C@@H](NC(=O)C(C)(C)N)C(C)C)[C@@H](C)CC)C(=O)N[C@@H](Cc1cnc[nH]1)C(=O)N[C@@H](CCC(N)=O)C(=O)N[C@@H](CCCNC(=N)N)C(=O)N[C@@H](C)C(=O)N[C@@H](CCCCNC(=O)c1ccccc1-c1c2ccc(=O)cc-2oc2cc(O)ccc12)C(=O)N[C@@H](Cc1ccc(O)cc1)C(N)=O` (H-[Aib]V[Aib]EIQL[Nle]HQRAK(X1)Y-NH2), for which, in test [2], the concentration for half-maximal inhibition (IC50) worked out at 13.5 nM. The EC50 in test [3] is 7.2 nM; in test [4], 0.92 nM.
In test [2], `CCCC[C@H](NC(=O)[C@H](CC(C)C)NC(=O)[C@H](CCC(N)=O)NC(=O)[C@@H](NC(=O)[C@H](CCC(=O)O)NC(=O)C(C)(C)NC(=O)[C@@H](NC(=O)C(C)(C)N)C(C)C)[C@@H](C)CC)C(=O)N[C@@H](Cc1cnc[nH]1)C(=O)N[C@@H](CCC(N)=O)C(=O)N[C@@H](CCCN=C(N)N)C(=O)N[C@@H](C)C(=O)N[C@@H](CCCCN)C(=O)N[C@@H](Cc1ccc(O)cc1)C(=O)N[C@@H](CCCCNC(=O)c1ccccc1-c1c2ccc(=O)cc-2oc2cc(O)ccc12)C(N)=O` (H-[Aib]V[Aib]EIQL[Nle]HQRAKYK(X1)-NH2) had an IC50 of 98.2 nM. Further, the results for the EC50 in test [3] and in test [4] were 20 nM and 1.1 nM, respectively.
The molecule `CCCC[C@H](NC(=O)[C@H](CC(C)C)NC(=O)[C@H](CCC(N)=O)NC(=O)[C@@H](NC(=O)[C@H](CCC(=O)O)NC(=O)C(C)(C)NC(=O)[C@@H](NC(=O)C(C)(C)N)C(C)C)[C@@H](C)CC)C(=O)N[C@@H](Cc1cnc[nH]1)C(=O)N[C@@H](CCC(N)=O)C(=O)N[C@@H](CCCCN=C(N)N)C(=O)N[C@@H](C)C(=O)N[C@@H](CCCCN)C(=O)N[C@@H](Cc1ccc(O)cc1)C(N)=O` (H-[Aib]V[Aib]EIQL[Nle]HQ[hArg]AKY-NH2) showed an IC50 in test [2] of 7.2 nM. In addition, the EC50 in test [4] is 0.06 nM.
